Measured values published in ChEMBL document CHEMBL3797074, “Synthesis and optimization of N-heterocyclic pyridinones as catechol-O-methyltransferase (COMT) inhibitors” (Bioorg Med Chem Lett, 2016).

How the values were obtained:
[1] = biological target: T1, Catechol O-methyltransferase (Homo sapiens, UniProt P21964); assay: Inhibition of recombinant human C-terminal His6-tagged MB-COMT expressed in Bacmid using SAM/dopamine as substrate preincubated for 2 hrs followed by substrate addition measured after 25 mins by SAC TAMRA tracer-based fluorescence polarization assay
T1 sequence (P21964 whole entry): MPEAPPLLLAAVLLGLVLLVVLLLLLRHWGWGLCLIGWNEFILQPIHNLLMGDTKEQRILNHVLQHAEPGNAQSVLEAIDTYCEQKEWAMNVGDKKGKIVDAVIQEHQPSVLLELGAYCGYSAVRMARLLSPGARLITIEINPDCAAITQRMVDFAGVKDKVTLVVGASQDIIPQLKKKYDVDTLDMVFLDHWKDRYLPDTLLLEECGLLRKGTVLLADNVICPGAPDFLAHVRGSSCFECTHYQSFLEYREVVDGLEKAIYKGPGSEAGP

[2] = biological target: T1, Catechol O-methyltransferase; assay: Inhibition of recombinant human C-terminal His6-tagged soluble COMT transfected in Escherichia coli BL21-Gold (DE3) using SAM/dopamine as substrate preincubated for 2 hrs followed by substrate addition measured after 25 mins by SAC TAMRA tracer-based fluorescence polarization assay
[3] = biological target: T2, Catechol O-methyltransferase (Rattus norvegicus, UniProt P22734); assay: Inhibition of recombinant rat C-terminal His10-tagged MB-COMT transfected in Escherichia coli BL21-CodonPlus(DE3)-RIPL using SAM/dopamine as substrate preincubated for 2 hrs followed by substrate addition measured after 25 mins by SAC TAMRA tracer-based fluorescence polarization assay
T2 sequence (P22734 whole entry): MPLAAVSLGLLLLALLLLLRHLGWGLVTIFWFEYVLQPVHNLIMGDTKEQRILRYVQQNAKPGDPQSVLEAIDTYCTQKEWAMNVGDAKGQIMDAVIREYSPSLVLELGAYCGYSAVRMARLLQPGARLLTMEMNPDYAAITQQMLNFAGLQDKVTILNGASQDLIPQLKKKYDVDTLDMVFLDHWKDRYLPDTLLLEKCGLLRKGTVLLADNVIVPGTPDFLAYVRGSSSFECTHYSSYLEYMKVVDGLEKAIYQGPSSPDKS

[4] = Plasma clearance in rat at 0.5 mg/kg, iv; assay type: ADME, organism-based
In short: (§1)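 Rat PK after a single intravenous dose of 0.5 mg/kg given in DMSO. Plasma clearance, volume of distribution and half-life were derived from the plasma data.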

[5] = Intrinsic clearance in human hepatocytes; assay type: ADME, cell-based, Hepatocyte; conditions: read-out: CLH
[6] = Intrinsic clearance in rat hepatocytes; assay type: ADME, cell-based, Hepatocyte; conditions: read-out: CLH
[7] = Plasma concentration in rat at 100 mg/kg, ip after 1 hr; assay type: ADME, organism-based
In short: (§2)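 Rats dosed intraperitoneally at 30 or 100 mg/kg. Plasma and cerebrospinal fluid were sampled one hour after dosing, and drug concentrations were measured in each.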

[8] = Drug uptake in rat cerebrospinal fluid at 100 mg/kg, ip after 1 hr; assay type: ADME, organism-based; conditions: read-out: Drug uptake; in short: as §2
[9] = tested on: Rattus norvegicus; assay: In vivo inhibition of MB-COMT in ip dosed rat assessed as increase in dihydroxyphenylacetic acid level in cerebrospinal fluid after 1 hr; assay type: functional, organism-based
In short: (§3)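 Rats were dosed intraperitoneally, and cerebrospinal fluid was collected one hour later. HVA and DOPAC levels were measured and compared with vehicle by ANOVA, with significance set at p<0.05.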

[10] = tested on: Cerebrospinal fluid; assay: Drug uptake in rat cerebrospinal fluid at 30 mg/kg, ip after 1 hr; assay type: ADME, organism-based; conditions: in vivo, BLD = below limit of detection; in short: as §2
[11] = Half life in rat at 0.5 mg/kg, iv; assay type: ADME, organism-based; conditions: in vivo; in short: as §1
[12] = Volume of distribution in rat at 0.5 mg/kg, iv; assay type: ADME, organism-based; conditions: in vivo; in short: as §1
[13] = Plasma concentration in rat at 30 mg/kg, ip after 1 hr; assay type: ADME, organism-based; in short: as §2
[14] = tested on: Rattus norvegicus; assay: In vivo inhibition of MB-COMT in ip dosed rat assessed as decrease in homovanillic acid level in cerebrospinal fluid after 1 hr; assay type: functional, organism-based; in short: as §3

Row | IC50 [1] | IC50 [2] | Structure (SMILES) | other results
1 | > 5000 nM | > 5000 nM | O=c1ccn(-c2nc(-c3ccccn3)cs2)cc1O | –
2 | 49.5 nM | – | O=c1ccn(-c2cc(-c3cnn(Cc4ccccc4)c3)ccn2)cc1O | IC50 [3]: 28 nM
3 | 35 nM | – | O=c1ccn(-c2cc(-c3ccc(Cl)c(Cl)c3)ccn2)cc1O | IC50 [3]: 27 nM; clearance [4]: 200 mL/min/kg; CLint scaled [5]: 292 mL/min/kg
4 | 706 nM | 2050 nM | O=c1ccn(-c2ccnc(-c3ccccc3)n2)cc1O | –
5 | 962 nM | 1270 nM | O=c1ccn(-c2nccc3ccccc23)cc1O | –
6 | 574 nM | – | O=c1ccn(-c2cc(-c3cccnc3)ccn2)cc1O | –

Second part, the compound before the results:

Row | Structure (SMILES) | IC50 [1] | IC50 [2] | other results
7 | O=c1ccn(-c2cccc(-c3ccccc3)n2)cc1O | 128 nM | 2580 nM | –
8 | O=c1ccn(-c2ccnc(-c3ccccc3)c2)cc1O | 456 nM | 2320 nM | –
9 | O=c1ccn(-c2cc(-c3cccc(C(F)(F)F)n3)ccn2)cc1O | 84 nM | – | IC50 [3]: 11 nM
10 | Cc1cn2nc(-n3ccc(=O)c(O)c3)ccc2n1 | > 5000 nM | 1670 nM | –
11 | O=c1ccn(-c2ncccc2-c2ccccc2)cc1O | > 5000 nM | > 5000 nM | –
12 | O=c1ccn(-c2cccc(-c3ccccc3)c2)cc1O | – | – | CLint scaled [6]: 583 mL/min/kg; clearance [4]: 58 mL/min/kg; CLint scaled [5]: 320 mL/min/kg
13 | O=c1ccn(-c2cc(-c3ccccn3)ccn2)cc1O | 826 nM | – | –
14 | O=c1ccn(-c2cc(-c3ccccc3)ccn2)cc1O | 40 nM | 3020 nM | concentration at 1 h [7]: 3600 nM; concentration at 1 h [8]: 410 nM; inhibition [9]: Dose-dependent effect; Drug uptake [10]: BLD; half-life [11]: 24 min; Vd [12]: 1.9 L/kg; concentration at 1 h [13]: 70 nM; IC50 [3]: 15 nM; CLint scaled [6]: 448 mL/min/kg; inhibition [14]: Dose-dependent effect; clearance [4]: 94 mL/min/kg; CLint scaled [5]: 74 mL/min/kg
15 | CC(C)(C)c1nc(-c2ccnc(-n3ccc(=O)c(O)c3)c2)cs1 | 101 nM | – | IC50 [3]: 15 nM
16 | O=c1ccn(-c2cc(-c3ccncc3)ccn2)cc1O | 672 nM | – | –
17 | O=c1ccn(-c2nccc(-c3ccccc3)c2F)cc1O | 55 nM | 946 nM | –
